Measurements taken from ChEMBL document CHEMBL3808334, “Synthesis and in vitro evaluation of novel triazine analogues as anticancer agents and their interaction studies with bovine serum albumin” (Eur J Med Chem, 2016).

Tests used:
[1] = Growth inhibition of human SF539 cells assessed as cell growth at 10^-8 M incubated for 48 hrs by sulforhodamine B assay; format: functional; settings: SF-539, 48 h, read-out: Activity
SR = experiment: Growth inhibition of human SR cells incubated for 48 hrs by sulforhodamine B assay; format: functional
Summary of the method: (§1)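 Cells were plated at 5,000–40,000 per well according to doubling time and preincubated 24 h at 37 °C in 5% CO2; time-zero plates were then TCA-fixed. Five concentrations (10-fold or ½-log dilutions, DMSO stock) were incubated 48 h. Cells were TCA-fixed, stained with 0.4% SRB and read at 515 nm. GI50 was taken where [(Ti−Tz)/(C−Tz)]×100 = 50.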

KM12 = experiment: Growth inhibition of human KM12 cells assessed as cell growth at 10^-8 M incubated for 48 hrs by sulforhodamine B assay; format: functional; settings: KM12, 48 h, read-out: Activity
[2] = Growth inhibition of human non-small cell lung cancer cells incubated for 48 hrs by sulforhodamine B assay; format: functional; settings: Cancer cell lines; for CC50: read-out: LC50 (the source's name)
SK-MEL-2 = experiment: Growth inhibition of human SK-MEL-2 cells incubated for 48 hrs by sulforhodamine B assay; format: functional; settings: SK-MEL-2, 48 h; summary of the method: as §1
[3] = Growth inhibition of human HCT116 cells assessed as cell growth at 10^-7 M incubated for 48 hrs by sulforhodamine B assay; format: functional; settings: HCT-116, 48 h, read-out: Activity
Summary of the method: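 Cells seeded at 5,000–40,000/well according to doubling time and preincubated 24 h at 37 °C, 5% CO2. Time-zero plates were TCA-fixed. DMSO concentrate was diluted in medium with 50 µg/ml gentamicin to give five concentrations (10-fold or ½ log steps), then exposed 48 h. Cells were TCA-fixed, stained with 0.4% SRB and read at 515 nm. Percent growth was taken against time-zero and control; GI50, TGI and LC50 derived.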

MDA-MB-468 = experiment: Growth inhibition of human MDA-MB-468 cells incubated for 48 hrs by sulforhodamine B assay; format: functional; settings: MDA-MB-468, 48 h; summary of the method: as §1
[4] = Growth inhibition of human PC3 cells incubated for 48 hrs by sulforhodamine B assay; format: functional; settings: PC-3, 48 h; summary of the method: as §1
T47D = experiment: Growth inhibition of human T47D cells assessed as cell growth at 10^-5 M incubated for 48 hrs by sulforhodamine B assay; format: functional; settings: read-out: Activity
786-0 = experiment: Growth inhibition of human 786-0 cells assessed as cell growth at 10^-8 M incubated for 48 hrs by sulforhodamine B assay; format: functional; settings: 786-0, 48 h, read-out: Activity
Summary of the method: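 Five-dose assay: five concentrations from 10-fold or ½-log serial dilutions. Cells are plated at 5,000–40,000 per well according to doubling time, grown 24 h, then exposed 48 h at 37 °C, 5% CO₂. Fixed with cold 50% TCA (final addition) for 60 min at 4 °C and stained with 0.4% SRB in 1% acetic acid. Bound dye is solubilized in 10 mM Tris base and read at 515 nm. GI₅₀ is where [(Ti−Tz)/(C−Tz)]×100 = 50, with a time-zero plate as Tz.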

[5] = Growth inhibition of human TK10 cells assessed as cell growth at 10^-8 M incubated for 48 hrs by sulforhodamine B assay; format: functional; settings: TK-10, 48 h, read-out: Activity
K562 [6] = experiment: Growth inhibition of human K562 cells assessed as cell growth at 10^-5 M incubated for 48 hrs by sulforhodamine B assay; format: functional; settings: K562, 48 h, read-out: Activity
[7] = Growth inhibition of human IGROV1 cells assessed as cell growth at 10 uM incubated for 48 hrs by sulforhodamine B assay; format: functional; settings: IGROV-1, 48 h, read-out: Activity
[8] = Growth inhibition of human HL-60(TB) cells incubated for 48 hrs by sulforhodamine B assay; format: functional; settings: HL-60, 48 h
Summary of the method: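 Five-concentration, 48 h SRB screen (10-fold or ½-log dilutions from a 400× DMSO concentrate; 24 h preincubation at 37 °C, 5% CO₂; time-zero plate; A515). GI50 was solved from (Ti−Tz)/(C−Tz)×100 = 50. TGI was taken where Ti = Tz, and LC50 from (Ti−Tz)/[…].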

[9] = Growth inhibition of human RPMI8226 cells assessed as cell growth at 10^-6 M incubated for 48 hrs by sulforhodamine B assay; format: functional; settings: RPMI-8226, 48 h, read-out: Activity
[10] = Growth inhibition of human HOP92 cells assessed as cell growth at 10^-4 M incubated for 48 hrs by sulforhodamine B assay; format: functional; settings: HOP-92, 48 h, read-out: Activity
[11] = Growth inhibition of human SNB19 cells assessed as cell growth at 10^-5 M incubated for 48 hrs by sulforhodamine B assay; format: functional; settings: SNB-19, 48 h, read-out: Activity
K562 [12] = experiment: Growth inhibition of human K562 cells assessed as cell growth at 10^-7 M incubated for 48 hrs by sulforhodamine B assay; format: functional; settings: K562, 48 h, read-out: Activity
Albumin = Albumin (Bos taurus, UniProt P02769); experiment: Binding affinity to bovine serum albumin assessed as binding constant in emission spectra by Benesie-Hildebrand plot analysis; format: ADME; settings: cattle, isolated protein
Chain of Albumin (P02769 whole entry): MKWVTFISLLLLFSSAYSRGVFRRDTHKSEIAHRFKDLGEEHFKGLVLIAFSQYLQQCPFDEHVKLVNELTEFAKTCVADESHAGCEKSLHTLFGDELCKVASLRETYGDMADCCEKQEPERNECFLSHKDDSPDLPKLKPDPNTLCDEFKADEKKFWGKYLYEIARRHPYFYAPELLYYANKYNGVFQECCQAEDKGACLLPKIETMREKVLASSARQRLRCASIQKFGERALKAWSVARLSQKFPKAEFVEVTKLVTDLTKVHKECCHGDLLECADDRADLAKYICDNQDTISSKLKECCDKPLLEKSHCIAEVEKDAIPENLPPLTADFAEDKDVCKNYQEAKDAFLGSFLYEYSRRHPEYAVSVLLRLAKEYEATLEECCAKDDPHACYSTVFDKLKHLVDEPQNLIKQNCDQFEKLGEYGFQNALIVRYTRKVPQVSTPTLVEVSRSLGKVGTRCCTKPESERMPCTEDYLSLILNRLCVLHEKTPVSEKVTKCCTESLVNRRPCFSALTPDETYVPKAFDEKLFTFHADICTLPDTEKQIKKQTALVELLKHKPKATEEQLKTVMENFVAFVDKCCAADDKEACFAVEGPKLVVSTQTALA
Summary of the method: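 BSA, 10 µM, in 0.1 M phosphate buffer pH 7.4, titrated with compound (0–20 µM per the figure; diluted from 10⁻³ mol L⁻¹ DMSO stocks). Run at 300 K in a 1 cm quartz cell. UV spectra taken 200–800 nm after 5 min equilibration; fluorescence excited at 280 nm, emission 351 nm, slit 10 nm. K is the intercept/slope ratio of a linear fit of 1/(A₀−A) or 1/(F₀−F) vs 1/[compound].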

MDA-MB-435 = experiment: Growth inhibition of human MDA-MB-435 cells assessed as cell growth at 10^-6 M incubated for 48 hrs by sulforhodamine B assay; format: functional; settings: MDA-MB-435, 48 h, read-out: Activity
U-251 = experiment: Growth inhibition of human U251 cells assessed as cell growth at 10 uM incubated for 48 hrs by sulforhodamine B assay; format: functional; settings: U-251, 48 h, read-out: Activity
[13] = Growth inhibition of human leukemia cells incubated for 48 hrs by sulforhodamine B assay; format: functional; settings: Leukemia cell; for CC50: read-out: LC50 (the source's name)
[14] = read-out: LC50 (the source's name)
[15] = read-out: pLC50 (the source's name) (converted)

In the case of `Fc1ccc(-c2nc(Nc3ccc(-c4nc5ccccc5[nH]4)cc3)nc(N3CCOCC3)n2)cc1`, the growth at 0.01 µM [1] was 98%, the GI50 (SR; read-out: GI50) was 0.539 µM and the CC50 (SR; [14]) was > 100 µM. The GI50 (SR; read-out: pGI50 (converted)) was 0.537 µM, the CC50 (SR; [15]) was > 100 µM and the growth at 0.01 µM (KM12) was 95%. The GI50 [2] was 2.68 µM, the TGI [2] was 6.65 µM and the CC50 [2] was 7.76 µM. The GI50 (SK-MEL-2; read-out: GI50) was 2.33 µM, the CC50 (SK-MEL-2; [14]) was > 100 µM and the TGI (SK-MEL-2; read-out: TGI) was 5.49 µM. The GI50 (SK-MEL-2; read-out: pGI50 (converted)) was 2.34 µM, the CC50 (SK-MEL-2; [15]) was > 100 µM and the TGI (SK-MEL-2; read-out: pTGI (converted)) was 5.5 µM. For the same molecule, the growth at 0.1 µM [3] was 94%, the GI50 (MDA-MB-468; read-out: GI50) was 2.92 µM and the CC50 (MDA-MB-468; [14]) was > 100 µM. The TGI (MDA-MB-468; read-out: TGI) was 7.65 µM, the GI50 (MDA-MB-468; read-out: pGI50 (converted)) was 2.95 µM and the CC50 (MDA-MB-468; [15]) was > 100 µM. For the same molecule, the TGI (MDA-MB-468; read-out: pTGI (converted)) was 7.59 µM, the GI50 ([4]; read-out: GI50) was 2.39 µM and the CC50 [4, 14] was > 100 µM. The TGI ([4]; read-out: TGI) was 6.66 µM, the GI50 ([4]; read-out: pGI50 (converted)) was 2.4 µM and the CC50 [4, 15] was > 100 µM. It also gave a TGI ([4]; read-out: pTGI (converted)) of 6.61 µM, a growth at 10 µM (T47D) of -50% and a growth at 0.01 µM (786-0) of 100%. For the same molecule, the growth at 0.01 µM [5] was 91%, the growth at 10 µM (K562 [6]) was -31% and the growth at 10 µM [7] was 33.7%. The GI50 ([8]; read-out: GI50) was 1.94 µM, the LC50 ([8]; read-out: LC50) was > 100 µM and the TGI ([8]; read-out: TGI) was 5.67 µM. For the same molecule, the GI50 ([8]; read-out: pGI50 (converted)) was 1.95 µM, the LC50 ([8]; read-out: pLC50 (converted)) was > 100 µM and the TGI ([8]; read-out: pTGI (converted)) was 5.62 µM. The growth at 1 µM [9] was 77%, the growth at 100 µM [10] was -58% and the growth at 10 µM [11] was 15%. It also gave a growth at 0.1 µM (K562 [12]) of 101%, a K (Albumin) of 7.9 ×10⁴ /M and a growth at 1 µM (MDA-MB-435) of 95%. For the same molecule, the growth at 10 µM (U-251) was 6.38%, the GI50 [13] was 2.02 µM and the TGI [13] was 6.11 µM. The CC50 [13] was > 100 µM.
In the case of `c1ccc2[nH]c(-c3ccc(Nc4nc(N5CCCCC5)nc(N5CCOCC5)n4)cc3)nc2c1`, the growth at 0.01 µM [1] was 99%, the GI50 (SR; read-out: GI50) was 0.731 µM and the CC50 (SR; [14]) was > 100 µM. For the same molecule, the TGI (SR; read-out: TGI) was 5.73 µM, the GI50 (SR; read-out: pGI50 (converted)) was 0.724 µM and the CC50 (SR; [15]) was > 100 µM. For the same molecule, the TGI (SR; read-out: pTGI (converted)) was 5.75 µM, the growth at 0.01 µM (KM12) was 101% and the GI50 [2] was 2.85 µM. For the same molecule, the TGI [2] was 9.66 µM, the CC50 [2] was 9.54 µM and the GI50 (SK-MEL-2; read-out: GI50) was 2.34 µM. For the same molecule, the CC50 (SK-MEL-2; [14]) was 25.8 µM, the TGI (SK-MEL-2; read-out: TGI) was 5.36 µM and the GI50 (SK-MEL-2; read-out: pGI50 (converted)) was 2.34 µM. For the same molecule, the CC50 (SK-MEL-2; [15]) was 25.7 µM, the TGI (SK-MEL-2; read-out: pTGI (converted)) was 5.37 µM and the growth at 0.1 µM [3] was 94%. For the same molecule, the GI50 (MDA-MB-468; read-out: GI50) was 2.68 µM, the CC50 (MDA-MB-468; [14]) was > 100 µM and the TGI (MDA-MB-468; read-out: TGI) was 6.51 µM. For the same molecule, the GI50 (MDA-MB-468; read-out: pGI50 (converted)) was 2.69 µM, the CC50 (MDA-MB-468; [15]) was > 100 µM and the TGI (MDA-MB-468; read-out: pTGI (converted)) was 6.46 µM. For the same molecule, the GI50 ([4]; read-out: GI50) was 3.05 µM, the CC50 [4, 14] was > 100 µM and the TGI ([4]; read-out: TGI) was 9.13 µM. The GI50 ([4]; read-out: pGI50 (converted)) was 3.02 µM, the CC50 [4, 15] was > 100 µM and the TGI ([4]; read-out: pTGI (converted)) was 9.12 µM. It also gave a growth at 10 µM (T47D) of -46%, a growth at 0.01 µM (786-0) of 99% and a growth at 0.01 µM [5] of 96%. The growth at 10 µM (K562 [6]) was -21%, the growth at 10 µM [7] was 51.3% and the GI50 ([8]; read-out: GI50) was 2.42 µM. The LC50 ([8]; read-out: LC50) was > 100 µM, the TGI ([8]; read-out: TGI) was 5.8 µM and the GI50 ([8]; read-out: pGI50 (converted)) was 2.4 µM. The LC50 ([8]; read-out: pLC50 (converted)) was > 100 µM, the TGI ([8]; read-out: pTGI (converted)) was 5.75 µM and the growth at 1 µM [9] was 87%. It also gave a growth at 100 µM [10] of -71%, a growth at 10 µM [11] of 13% and a growth at 0.1 µM (K562 [12]) of 107%. It also gave a K (Albumin) of 5.7 ×10⁴ /M, a growth at 1 µM (MDA-MB-435) of 95% and a growth at 10 µM (U-251) of 8.02%. The GI50 [13] was 2.37 µM, the TGI [13] was 6.5 µM and the CC50 [13] was > 100 µM.
